Among the data in ChEMBL document CHEMBL3351274, “Sensitization of tumor necrosis factor-related apoptosis-inducing ligand (TRAIL)-resistant primary prostate cancer cells by isoegomaketone from Perilla frutescens” (J Nat Prod, 2014) are Ratio and Activity values, retold here.

The nature of test [1]: Sensitization of TRAIL-induced apoptosis in human RC-58T/h/SA#4 cells assessed as procaspase-3 activation at 20 uM after 24 hrs by immunoblotting analysis relative to untreated control. The class given is functional. Summed up: (§1)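 Cells seeded at 5 × 10^4 cells/mL and cultured 24 h, then given 20 μM compound and/or 100 ng/mL TRAIL for 24 h. Whole-cell lysate made in Tris/NaCl/EDTA/NaF/pyrophosphate/PMSF/aprotinin buffer, 30 min on ice, protein measured by BCA. 12% SDS-PAGE at 10 μg/lane, nitrocellulose blot, primary antibodies (caspase-3, -8, -9, Bax, Bcl-2, PARP) overnight at 4 °C, HRP secondary, ECL.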
On the technique in general: Immunoblotting shows a protein as a band on a membrane.

Test [2] is filed under the species Homo sapiens. In words: Induction of apoptosis in human RC-58T/h/SA#4 cells assessed as CHOP expression at 2.5 to 40 uM by immunoblotting analysis relative to untreated control. The class given is functional, cell-based. The settings on record: TDE = time-dependent effect. Summed up:
(§2)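 RC-58T/h/SA#4 cells seeded at 5 × 10^4 cells/mL and cultured 24 h, then given compound across a concentration series or at fixed dose over a time course. Lysates were quantified by BCA. 10 μg protein/lane run on 12% SDS-PAGE and transferred to nitrocellulose. Blots probed for p53, CHOP and β-actin with HRP secondary and ECL.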

Test [3] in a line: Sensitization of TRAIL-induced apoptosis in human RC-58T/h/SA#4 cells assessed as procaspase-9 activation at 20 uM after 24 hrs by immunoblotting analysis relative to untreated control. The class given is functional. The method in brief:
as §1

Test [4] can be described thus: Induction of apoptosis in human RC-58T/h/SA#4 cells assessed as accumulation at Sub-G1 phase at 20 uM after 24 hrs by annexin-V/propidium iodide staining-based flow cytometry (reference value: 4.8%). The class given is functional.
The nature of test [5]: Induction of apoptosis in human RC-58T/h/SA#4 cells assessed as CHOP expression at 20 uM after 3 hrs by immunoblotting analysis relative to untreated control. The format is functional. Summed up:
as §2

Test [6] can be described thus: Induction of apoptosis in human RC-58T/h/SA#4 cells assessed as CHOP expression at 20 uM after 24 hrs by immunoblotting analysis relative to untreated control. The format is functional. Summed up: as §2

SMILES strings stand for the structures.

As for `CC(C)/C=C/C(=O)c1ccoc1`, the Ratio was 0.4 in test [1], 0.5 in test [3], 1 in test [5] and 1.8 in test [6]. Besides, the Activity result in test [2] was “tde”; in test [4], 10.1%.
